Screening results as filed in PubChem.
This is a sample that favours compounds with a hit; in the whole collection about 1.8% have one here.
TCR CD3 inh: blocks the human TCR-CD3 interaction; TAMRA-labeled TCR probe fluorescence, biochemical; inhibition, % at 9.4 µM; actives 0.37% (n = 360,000);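 note: recombinant mutant TCR 2C K166C tagged with TAMRA read by polarization; 0% = receptor in buffer alone and 100% = receptor with positive control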
Fam108B counter: blocks mouse Fam108B hydrolase in RBBP9 counter-screen | inhibition, % at 9.51 µM | AID 1947 | actives 0.33% (n = 300,000) | recombinant Fam108B, FP-Rh probe fluorescence polarization;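 active = inhibition above the screen mean inhibition plus 3 SD, computed separately per campaign, cut at about 18% in these data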;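 note: inhibitors lower polarization as less probe binds the enzyme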
HTRA1 inh: inhibitors of human serine peptidase HTRA1; recombinant HTRA1, FP-rhodamine activity-based probe, fluorescence polarization; actives 0.5% (n = 340,000); inhibition, % at 5.96 µM; Q92743; in the data active = inhibition above about 36%;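 note: 0% = enzyme with DMSO and 100% = wells lacking enzyme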
Target sequence (Q92743 whole entry, looked up): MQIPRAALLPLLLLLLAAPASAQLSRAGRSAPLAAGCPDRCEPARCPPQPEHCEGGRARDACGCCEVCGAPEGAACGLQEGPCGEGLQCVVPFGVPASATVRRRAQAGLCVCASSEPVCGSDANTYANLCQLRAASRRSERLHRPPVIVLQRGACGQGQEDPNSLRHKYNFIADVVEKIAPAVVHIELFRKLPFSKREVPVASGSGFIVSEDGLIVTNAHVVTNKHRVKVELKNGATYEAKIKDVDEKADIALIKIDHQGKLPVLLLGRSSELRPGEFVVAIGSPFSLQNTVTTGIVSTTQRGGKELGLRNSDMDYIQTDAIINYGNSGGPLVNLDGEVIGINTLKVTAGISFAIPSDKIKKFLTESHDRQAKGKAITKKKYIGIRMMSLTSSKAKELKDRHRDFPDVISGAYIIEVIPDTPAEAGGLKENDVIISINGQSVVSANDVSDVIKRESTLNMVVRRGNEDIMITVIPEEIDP
PME-1 primary: PME-1 (human) inhibition; actives 0.53% (n = 320,000); recombinant PME-1, FP-Rh probe fluorescence polarization; inhibition, % at 5.9 µM; AID 2130; Q9Y570;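 active = inhibition above the campaign mean of all compounds plus 3 SD, cut at about 26% in these data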;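 note: competitive labeling of PME-1 active site by serine hydrolase directed probe; 0% = PME-1 with DMSO and 100% = wells lacking PME-1 enzyme; inhibitors block probe labeling so polarization falls and inhibition rises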
mABHD4 FP: ABHD4 (mouse) inhibition, primary FP screen; purified mABHD4, FP-Rh probe fluorescence polarization; actives 0.54% (n = 370,000); AID 720543; inhibition, % at 8.92 µM;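 active = inhibition exceeding the mean over every tested compound plus 3 SD, cut at about 30% in these data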;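 note: 0% = plate median of compound wells and 100% = S159A mutant with DMSO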
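Test system: mouse ABHD4 enzyme, wild type. Reagent: FP-Rh fluorescent activity-based probe, added after compound pre-incubation. Timing: pre-incubation 45 min, probe exposure 60 min, at 25 °C. Technique: FP readout, ex 525 nm / em 598 nm. Benchmarks: high control S159A mutant with DMSO, low control median of compound wells.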
SIAE inh: inhibitors of human sialic acid acetylesterase SIAE; Q9HAT2; SIAE FP-Rh probe binding, fluorescence polarization; inhibition, % at 9.66 µM; actives 0.69% (n = 370,000);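 active = inhibition above a cutoff: mean of compounds within the control limits plus 3 SD of those, cut at about 17% in these data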;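 note: 0% = plate median of compound wells and 100% = probe without SIAE protein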
HTRA1 conf: HTRA1 (human) inhibition, confirmation. actives 66% (n = 1,600). recombinant HTRA1, FP-rhodamine activity-based probe, fluorescence polarization. AID 540248. shares compounds with HTRA1 inh. inhibition, % at 5.96 µM;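 active = mean inhibition over three repeats above a set limit taken from the earlier primary screen, cut at about 37% in these data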;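 note: 0% = HTRA1 with DMSO and 100% = wells lacking HTRA1; inhibitors block probe binding so polarization drops and inhibition rises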
BSA probe FL: counter-screen for TCR-CD3 interaction inhibitors: BSA probe; shares compounds with TCR CD3 inh; actives 10% (n = 1,200); inhibition, % at 9.4 µM; AID 652035; TAMRA-labeled BSA probe fluorescence counterscreen; in the data active = inhibition above about 23%;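 note: 0% = buffer low control and 100% = reference high control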
TCR-CD3 conf: confirmation of human TCR-CD3 interaction inhibitors | shares compounds with TCR CD3 inh | TAMRA-labeled TCR probe fluorescence binding assay | inhibition, % at 9.4 µM | actives 48% (n = 1,200) | AID 652036
mABHD4 conf: ABHD4 (mouse) inhibition, FP confirmation | shares compounds with mABHD4 FP | purified mABHD4, FP-Rh probe fluorescence polarization | inhibition, % at 8.92 µM | actives 55% (n = 1,800);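 active = mean inhibition across replicates above the hit cutoff set in the primary screen, cut at about 30% in these data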;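 note: 0% = wild-type ABHD4 with DMSO and 100% = catalytically dead S159A mutant with DMSO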
An asterisk follows results filed as active; nt = no result given. Cut-off read from the data, not from the text of the source, unless noted: active = inhibition above about 19%; inactive = the rest.

SMILES | TCR CD3 inh | Fam108B counter | HTRA1 inh | PME-1 primary | mABHD4 FP | SIAE inh | HTRA1 conf | mABHD4 conf | others
Cc1cc(O)c(N=Cc2cc3c(cc2[N+](=O)[O-])OCO3)cc1C | -7 | 3 | 52* | -4 | 45* | 8 | 6 | 21
Nc1ccc(-c2nc3ccc(N)cc3o2)cc1 | -2 | -2 | -1 | 5 | 3 | 4 | nt | nt
Oc1ccc(CN2CCCCC2)c2cccnc12 | -2 | 6 | 20 | 1 | 12 | -3 | nt | nt
C[C@@H](NC(=O)/C(C#N)=C/c1ccc(O)c(O)c1)c1ccccc1 | 3 | 0 | 68* | 11 | 54* | 11 | 91* | 28
Cc1cc(C(=O)CSc2nnnn2C)c(C)n1Cc1ccco1 | 3 | -3 | 6 | 0 | 2 | 3 | nt | nt
Oc1c(I)cc(I)c2cccnc12 | 6 | 1 | 72* | -5 | 33* | 34* | 66* | 29
Cc1nn(-c2ccccc2)c(N2CCCC2)c1/C=N/Nc1ccc(S(N)(=O)=O)cc1[N+](=O)[O-] | -1 | 11 | 16 | 16 | 6 | 16 | nt | nt
Cc1ccc(S(=O)(=O)Nc2cc(Cl)c(O)c3ncccc23)cc1 | -7 | 0 | 70* | 10 | 48* | 17 | 54* | 57*
CCN(CC)c1ccc(N=Cc2cc(Br)ccc2O)cc1 | 8 | 0 | 60* | 0 | 45* | 11 | 4 | 29
CCN=c1scc(C)n1/N=C/c1ccc(O)c(O)c1O | 27* | 5 | 60* | -4 | 60* | 9 | 81* | 49* | BSA probe FL=-20;TCR-CD3 conf=41*
Cc1ccc(NC2=C(NC(=O)c3ccccc3)C(=O)c3ccccc3C2=O)cc1Cl | 1 | 8 | 44* | 10 | 30* | 7 | 42* | 50*
Oc1c(N=Nc2ccc(F)cc2)ccc2ccccc12 | -9 | -16 | 6 | -15 | 12 | 6 | nt | nt
CC1(Cc2ccccc2OC(F)(F)F)C(=O)Nc2ccc(-c3ccsc3)cc21 (configuration not stated) | -5 | nt | nt | nt | -40 | -6 | nt | nt
CO[C@H]1/C=C/O[C@@]2(C)Oc3c(C)c(O)c4c(O)c(c(C=NN5CCN(C)CC5)c(O)c4c3C2=O)NC(=O)/C(C)=C\C=C\[C@H](C)[C@H](O)[C@@H](C)[C@@H](O)[C@@H](C)[C@H](OC(C)=O)[C@@H]1C | 4 | 8 | 36* | 3 | 35* | 6 | 7 | 3
Cc1cc(N(C)C)ccc1N=Nc1ccc2ncccc2c1 | -2 | 11 | 37* | 32* | 45* | 3 | 37* | 54*
Cc1cc(C)n(CC(=O)N/N=C/c2cc(Br)cc([N+](=O)[O-])c2O)n1 | 10 | 10 | 10 | 7 | 6 | 2 | nt | nt
CCN(CC)c1ccc(/C=N/Nc2ccc(C)cc2)c(O)c1 | 4 | 3 | 42* | 6 | 31* | 13 | 20 | 31*
N#C/C(=C\c1ccc(O)c(O)c1)C(=O)Nc1ccccc1 | 12 | 6 | 68* | 5 | 73* | 10 | 177* | 43*
Cc1cc(C(N)=O)c2ccccc2n1 | -1 | -3 | -1 | 3 | -3 | 12 | nt | nt
COC(=O)c1cccc(Cn2ccc3ccc(-c4ccc5ccn(C(=O)c6ccccc6OC)c5c4)cc32)c1 | nt | nt | nt | nt | -14 | -12 | nt | nt
CCOC(=O)c1c(C)[nH]c(C)c1S(=O)(=O)N(C)CC(=O)Nc1ccc(C)cn1 | -2 | 2 | 5 | 6 | 5 | 1 | nt | nt
N#C/C(=C/c1ccc(O)c(O)c1)C(=O)NCc1ccc(Cl)cc1 | 4 | 4 | 81* | 15 | 51* | 5 | 87* | 37*
Cc1ccc(Nc2nc(-c3ccc(F)cc3)cs2)nc1 | 1 | nt | -7 | nt | 7 | -5 | nt | nt
CCOc1ccc(N2C(=O)CNC2=S)cc1 | -3 | -1 | 4 | 2 | -3 | 3 | nt | nt
CCOC(=O)[C@@]12CN(C(=O)OC(C)(C)C)CC=C1N(Cc1ccc(OC)cc1)C(=O)[C@H]2CC(=O)N1CCSCC1 | nt | nt | nt | nt | 0 | 8 | nt | nt
SMILES | TCR CD3 inh | Fam108B counter | HTRA1 inh | PME-1 primary | mABHD4 FP | SIAE inh | HTRA1 conf | mABHD4 conf | others
O=C(/C=C/c1ccco1)N1CCC(Cc2ccccc2)CC1 | 10 | -6 | -3 | -1 | 5 | -16 | nt | nt
COCCN1Cc2cc(C(=O)OC)c3c(c2C1=O)c1cc(OC)ccc1n3C(=O)c1ccccc1 | -2 | nt | nt | nt | -6 | -16 | nt | nt
O=c1cc(-c2ccccc2)oc2cc(O)c(O)c(O)c12 | 38* | nt | 80* | nt | 52* | 17 | 85* | 37* | BSA probe FL=-13;TCR-CD3 conf=24*
O=C1c2ccccc2C(=O)c2c(Nc3ccc(CCO)cc3)ccc(O)c21 | 0 | 17 | 53* | 29* | 48* | 12 | 81* | 75*
O=c1cc2c(=O)oc3cc(O)c(O)oc3c2c(O)c1O | 26* | nt | 47* | nt | 42* | 12 | 38* | 34* | BSA probe FL=-19;TCR-CD3 conf=19*
Cc1cc(C(=O)N/N=C/c2ccc(O)c(O)c2O)c(C)n1-c1ccccc1 | 30* | nt | 67* | nt | 61* | 15 | 67* | 47* | BSA probe FL=-18;TCR-CD3 conf=29*
COc1cc(CCCN2CCNC[C@@H]2c2ccccc2)cc(OC)c1OC | 0 | nt | -4 | nt | -8 | 16 | nt | nt
O=c1cc(-c2ccc(O)cc2)oc2c(O)c(O)c(O)c(O)c12 | 23* | -4 | 52* | -15 | 36* | 13 | 59* | 17 | BSA probe FL=0;TCR-CD3 conf=38*
CCOC(=O)C1=C(C)N=c2s/c(=C\c3ccc(OCC(=O)O)cc3)c(=O)n2C1c1ccccc1OC (configuration not stated) | -1 | -5 | -18 | -7 | -12 | -3 | nt | nt
CCCCN(C)S(=O)(=O)c1ccc2[nH]c(=O)oc2c1 | nt | nt | nt | nt | 0 | 5 | nt | nt
Cc1cc(C)c(C)c(N=Nc2nc3ccccc3n2C)c1C | 5 | 13 | 37* | 22 | 40* | 9 | 43* | 55*
COc1ccccc1CCNC(=O)c1nccnc1C(=O)O | nt | -5 | 0 | 1 | nt | nt | nt | nt
C[C@@H]1CN(C(=O)OC(C)(C)C)CCN1c1ccc(N2CC[C@H](O)C2)c(C#N)c1 | -4 | nt | nt | nt | 4 | 1 | nt | nt
NS(=O)(=O)c1ccc(N=Nc2c(O)c(C(=O)O)cc3ccccc23)cc1 | -5 | 3 | 45* | 5 | 49* | 9 | 9 | 20
